Measurements as given in ChEMBL document CHEMBL1129492, “Structure-activity relationships among 2-substituted 5,6-dichloro-, 4,6-dichloro-, and 4,5-dichloro-1-[(2-hydroxyethoxy) methyl]- and -1-[(1,3-dihydroxy-2-propoxy) methyl]benzimidazoles” (J Med Chem, 1996).

Legend:
KB [1] = experiment: Inhibitory activity of compound against KB cell growth [>-indicates IC50/IC90 was not reached at the noted (highest) concentration tested]; format: functional, cell-based; settings: Homo sapiens
Summary of the method: (§1)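 KB cells plated at 3000-5000 cells/well and held overnight at 37 °C. Compound added in quadruplicate at six to eight concentrations, then 48 h at 37 °C in CO₂ (about two population doublings). Cells fixed with 95% ethanol, stained with 0.1% crystal violet, dye eluted with acidified ethanol and read at 570 nm. IC50 from regression.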

Human betaherpesvirus 5 [2] = experiment: Antiviral activity against human cytomegalovirus (HCM virus) in plaque assay; format: functional, organism-based
Summary of the method: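 HCMV Towne strain (plaque-purified P_O) at ca. 100 PFU/cm² on HFF cell sheets. After adsorption, compound in growth medium was added to duplicate wells at four to eight concentrations. Incubated 7 days at 37 °C, then crystal violet staining and microscopic plaque counts. Percent plaque reduction versus no drug; IC50 from regression lines.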

HFF = experiment: Visual cytotoxicity of compound on HFF cells at time of HCMV plaque enumeration; format: functional, cell-based; settings: Homo sapiens
Summary of the method: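 Stationary, uninfected HFF cells in the HCMV plaque assay were scored microscopically for cytotoxicity when plaques were enumerated, after 7 days at 37 °C.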

Human alphaherpesvirus 1 = experiment: Antiviral activity against herpes simplex virus type 1 (HSV-1) in an ELISA assay; format: functional, organism-based
Summary of the method: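 BSC-1 cells (10 000/well, MEM(E) + 10% calf serum) incubated overnight at 37 °C, then given drug in quadruplicate with HSV-1 at 100 PFU/well. After 3 days at 37 °C, plates were blocked and probed with HRP-conjugated rabbit anti-HSV-1 antibody and developed with tetramethylbenzidine. Absorbance was read at 450 and 570 nm. Percent reduction was taken versus virus without drug.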

KB [3] = experiment: Inhibitory activity of compound against KB cell growth; format: functional, cell-based; settings: Homo sapiens; summary of the method: as §1
Human betaherpesvirus 5 [4] = experiment: Antiviral activity of compound against HCM virus in yield reduction experiments; format: functional
Summary of the method: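 HFF cells infected with HCMV (Towne) at moi 0.5-1 PFU/cell, then given compound serially diluted 1:3 (100 to 0.14 µM) in duplicate. After 7 days at 37 °C, one freeze-thaw cycle. Progeny virus was titered by 1:3 serial dilution on fresh HFF monolayers with plaque counting. IC90 reported.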

Compound | IC50 (KB [1]) [µM] | IC50 (Human betaherpesvirus 5 [2]) [µM] | IC50 (HFF) [µM] | IC50 (Human alphaherpesvirus 1) [µM] | IC50 (KB [3]) [µM] | IC90 (Human betaherpesvirus 5 [4]) [µM]
OCC(CO)OCn1c(Cl)nc2cc(Cl)c(Cl)cc21 | > 100 | > 100 | > 100 | > 100 | – | –
Nc1nc2cc(Cl)c(Cl)cc2n1COCCO | – | > 100 | > 100 | > 100 | > 100 | –
CNc1nc2cc(Cl)c(Cl)cc2n1COCCO | – | > 100 | > 100 | > 100 | > 100 | –
Nc1nc2c(Cl)c(Cl)ccc2n1COCCO | – | > 100 | > 100 | > 100 | > 100 | –
OCCOCn1cnc2c(Cl)cc(Cl)cc21 | – | > 100 | > 100 | > 100 | > 100 | –
CNc1nc2c(Cl)c(Cl)ccc2n1COCCO | – | > 100 | > 100 | > 100 | > 100 | –
OCC(CO)OCn1c(Br)nc2c(Cl)cc(Cl)cc21 | > 100 | 136 | 161 | – | – | 50
Nc1nc2cc(Cl)c(Cl)cc2n1COC(CO)CO | > 100 | > 100 | > 100 | > 100 | – | –
CNc1nc2c(Cl)cc(Cl)cc2n1COC(CO)CO | – | > 100 | 100 | – | – | –
OCC(CO)OCn1c(Br)nc2cc(Cl)c(Cl)cc21 | > 100 | > 100 | > 100 | 100 | – | 25
CN(C)c1nc2c(Cl)c(Cl)ccc2n1COC(CO)CO | > 100 | > 100 | > 100 | > 100 | – | –
OCCOCn1cnc2cc(Cl)c(Cl)cc21 | – | > 100 | > 100 | > 100 | > 100 | –
OCCOCn1cnc2c(Cl)c(Cl)ccc21 | – | > 100 | > 100 | > 100 | > 100 | –
OCCOCn1c(Cl)nc2cc(Cl)c(Cl)cc21 | – | > 320 | > 320 | > 100 | > 320 | –
CN(C)c1nc2c(Cl)cc(Cl)cc2n1COC(CO)CO | > 100 | > 100 | > 100 | > 100 | – | –
OCC(CO)OCn1cnc2cc(Cl)c(Cl)cc21 | > 100 | > 100 | > 100 | > 100 | – | –
OCCOCn1c(SCc2ccccc2)nc2c(Cl)cc(Cl)cc21 | – | 50 | 32 | > 100 | > 100 | –
OCCOCn1c(S)nc2c(Cl)cc(Cl)cc21 | – | > 100 | > 100 | > 100 | > 100 | –
OCC(CO)OCn1c(Cl)nc2c(Cl)c(Cl)ccc21 | > 100 | > 100 | > 100 | 100 | – | –
OCC(CO)OCn1c(S)nc2c(Cl)cc(Cl)cc21 | > 100 | > 100 | > 100 | > 100 | – | –
Nc1nc2c(Cl)cc(Cl)cc2n1COCCO | – | > 100 | – | 100 | > 100 | –
OCC(CO)OCn1c(SCc2ccccc2)nc2c(Cl)c(Cl)ccc21 | 60 | 35 | 32 | 55 | – | –
OCC(CO)OCn1cnc2c(Cl)c(Cl)ccc21 | > 100 | > 100 | > 100 | > 100 | – | –
OCC(CO)OCn1c(Cl)nc2c(Cl)cc(Cl)cc21 | – | > 100 | > 100 | – | – | –
